Among the data in ChEMBL document CHEMBL3120097, “HCV NS5A replication complex inhibitors. Part 4. Optimization for genotype 1a replicon inhibitory activity” (J Med Chem, 2014) are EC50 and CC50 values, retold here.

Series [1] relates to Hepatitis C virus. Briefly: Antiviral activity against HCV genotype 1a H77c infected in human HuH7 cells after 3 days by luciferase reporter gene assay. The class given is functional, organism-based, Hepacivirus hominis. The note with it: Huh-7, 72 h. In a few lines: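 Titrated compounds in 384-well plates seeded with replicon cells, 2.4 × 10³/well in DMEM with 4% FCS, final DMSO 0.5% v/v; 3 days at 37 °C. Renilla luciferase read with EnduRen substrate at […] final after ≥1 h at 37 °C; EC₅₀ from four-parameter logistic fit.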

Series [2] deals with Bovine viral diarrhea virus 1. Briefly: Antiviral activity against BVDV infected in bovine MDBK cells after 72 hrs by luciferase reporter gene assay. The class given is functional, organism-based. The note with it: Bovine viral diarrhea virus isolates and strains. A general note: In a reporter assay the amount or activity of a reporter protein is the signal.
A short description of series [3]: Cytotoxicity against bovine MDBK cells after 3 days by CellTitre-Blue assay. Type of series: cell-based, Bos taurus. The note with it: cattle.
In series [4] the test system is Hepatitis C virus. Description: Antiviral activity against HCV genotype 1b infected in human HuH7 cells after 72 hrs by FRET assay. Type of series: functional, organism-based, Hepacivirus hominis. The following applies: Huh-7, 72 h. In a few lines: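 Replicon cells seeded 10K/well, attached overnight; compounds added with 0.5% v/v DMSO vehicle controls, typically 72 h. Alamar blue read first, then cells PBS-rinsed and lysed with reagent holding 150 mM NaCl and 20 μM final EDANS/DABCYL NS3 protease peptide; kinetic fluorescence 340/490 nm. EC₅₀ = concentration halving background-subtracted FRET signal versus DMSO wells.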

The test system of series [5] is Hepatitis C virus. Briefly: Antiviral activity against HCV genotype 4a. Type of series: functional, organism-based, Hepacivirus hominis.
A short description of series [6]: Cytotoxicity against human Huh7.5 cells. The class given is cell-based, Huh-7.
Series [7] relates to Hepatitis C virus. Description: Antiviral activity against HCV genotype 2a JFH. Type of series: functional, organism-based, Hepacivirus hominis. The note with it: subtype 2a JFH.
Series [8] relates to Hepatitis C virus. Briefly: Antiviral activity against HCV genotype 1a H77c infected in human HuH7 cells after 5 days by ELISA. The class given is functional, organism-based, Hepacivirus hominis. The note with it: Huh-7, 120 h. In a few lines: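 Genotype 1a (H77c) replicon cells, 1.5 × 10⁴/well in DMEM + 10% FBS, attached overnight at 37 °C; serially diluted compounds (in FBS-free DMEM) added, 5 days at 37 °C. Cells dried overnight at 37 °C to fix, Triton-permeabilized, casein-blocked; NS5A antiserum then HRP secondary, chemiluminescent read. Inhibition relative to untreated wells; background set with 500 nM NS3 inhibitor.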
On the technique in general: An ELISA detects its analyte on a solid surface through an enzyme-linked reagent.

Series [9] has as its system Hepatitis C virus. Briefly: Antiviral activity against HCV genotype 1a H77c infected in human HuH7 cells after 72 hrs. The following applies: Huh-7, 72 h.

The structures appear in SMILES notation. pEC50: −log10 of the molar value.

By pEC50 is commonly meant −log10 of the EC50, conventionally taken in molar units. By CC50 is commonly meant the concentration at which the toxic effect on the cells reaches its halfway point.

In the case of `COc1cccc2c(C(=O)N3CCC[C@H]3C(=O)Nc3ccc(-c4cnc(-c5ccc(NC(=O)[C@@H]6CCCN6C(=O)c6nc(Cl)cc7c(OC)cccc67)cc5)o4)cc3)nc(Cl)cc12`, the pEC50 in series [1] was 7.28; in series [2] it was under 5.00; in series [4], 7.47. Further, the CC50 at 72 h in series [3] was over 10000 nM.
As to `COc1cccc2c(C(=O)N3CCC[C@H]3C(=O)Nc3ccc(-c4cc(-c5ccc(NC(=O)[C@@H]6CCCN6C(=O)c6nc(Cl)cc7c(OC)cccc67)cc5)[nH]n4)cc3)nc(Cl)cc12`, the pEC50 in series [1] is 6.92; in series [2], under 5.00; in [4] it was 7.96. The same molecule returned a CC50 at 72 h in series [3] of over 10000 nM.
The corresponding values for `O=C(Nc1ccc(-c2cc(-c3ccc(NC(=O)[C@@H]4CCCN4C(=O)Cc4ccccc4)cc3)[nH]n2)cc1)[C@@H]1CCCN1C(=O)Cc1ccccc1` are 5.86, under 5.00, 8.32 and over 10000 nM.
`COc1cccc2c(C(=O)N3CCC[C@H]3C(=O)Nc3ccc(/C=C/c4ccc(NC(=O)[C@@H]5CCCN5C(=O)c5nc(Cl)cc6c(OC)cccc56)cc4)cc3)nc(Cl)cc12`: the pEC50 in series [5] was under 6.00; in series [7], 8.66; in series [2] it was under 5.00; in series [4], 8.15; in series [8], 7.43. For the same molecule, the CC50 in series [6] is over 10000 nM. In addition, the CC50 at 72 h in series [3] is over 10000 nM.
For the molecule `COc1cccc2c(C(=O)N3CCC[C@H]3C(=O)Nc3ccc(C#Cc4ccc(NC(=O)[C@@H]5CCCN5C(=O)c5nc(Cl)cc6c(OC)cccc56)cc4)cc3)nc(Cl)cc12`, the pEC50 in [1] was 7.74; in series [2], under 5.00; in series [4] it was 7.64. The CC50 at 72 h in series [3] was over 10000 nM.
Regarding `O=C(Nc1ccc(/C=C/c2ccc(NC(=O)[C@@H]3CCCN3C(=O)c3cc4ccccc4cn3)cc2)cc1)[C@@H]1CCCN1C(=O)c1cc2ccccc2cn1`, the results for the pEC50 in [2], in series [4] and in series [9] were under 5.30, 6.55 and 5.51, respectively. In series [3], this molecule registered a CC50 at 72 h of over 10000 nM.
As for `O=C(Nc1ccc(/C=C/c2ccc(NC(=O)[C@@H]3CCCN3C(=O)Cc3ccccc3)cc2)cc1)[C@@H]1CCCN1C(=O)Cc1ccccc1`, the values for the negative logarithm of the EC50 (pEC50) in series [5], in series [7] and in series [2] were 6.80, 7.10 and under 5.30, respectively. Besides, the CC50 at 72 h in series [3] is over 30000 nM.
